Tests used:
Type in all cases: functional
[1] = test system: NCI-H522; assay: Growth inhibition of human NCI-H522 cells at 10 uM relative to control; settings: values are per cent of control
Summary of the method: (§1)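 Single-dose preliminary screen in the NCI human cancer cell line panel, run by the NIH. Percent inhibition of cell line growth was calculated by comparison with untreated samples.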

[2] = test system: OVCAR-4; assay: Growth inhibition of human OVCAR4 cells at 10 uM relative to control; settings: values are per cent of control; summary of the method: as §1
[3] = test system: SNB-75; assay: Growth inhibition of human SNB75 cells at 10 uM relative to control; settings: values are per cent of control
Summary of the method: (§2)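 Single-dose NCI human tumour cell line screen, run by the NIH. Percent inhibition of cell line growth was calculated by comparison with untreated samples.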

[4] = test system: EKVX; assay: Growth inhibition of human EKVX cells at 10 uM relative to control; settings: values are per cent of control; summary of the method: as §1
[5] = test system: T47D; assay: Growth inhibition of human T47D cells at 10 uM relative to control; settings: values are per cent of control; summary of the method: as §2
[6] = test system: SF-539; assay: Growth inhibition of human SF539 cells at 10 uM relative to control; settings: values are per cent of control; summary of the method: as §1
[7] = test system: MOLT-4; assay: Growth inhibition of human MOLT4 cells at 10 uM relative to control; settings: values are per cent of control; summary of the method: as §1
[8] = cells; settings: Homo sapiens, Cancer cell lines
[9] = test system: Malme-3M; assay: Growth inhibition of human MALME-3M cells at 10 uM relative to control; settings: values are per cent of control; summary of the method: as §1
[10] = test system: SK-MEL-2; assay: Growth inhibition of human SK-MEL-2 cells at 10 uM relative to control; settings: values are per cent of control; summary of the method: as §1
[11] = test system: HCT-15; assay: Growth inhibition of human HCT15 cells at 10 uM relative to control; settings: values are per cent of control; summary of the method: as §1
[12] = test system: NCI/ADR-RES; assay: Growth inhibition of human NCI/ADR-RES cells at 10 uM relative to control; settings: values are per cent of control; summary of the method: as §1
[13] = test system: NCI-H226; assay: Growth inhibition of human NCI-H226 cells at 10 uM relative to control; settings: values are per cent of control; summary of the method: as §1
[14] = test system: HOP-62; assay: Growth inhibition of human HOP62 cells at 10 uM relative to control; settings: values are per cent of control; summary of the method: as §1
[15] = test system: UACC-257; assay: Growth inhibition of human UACC257 cells at 10 uM relative to control; settings: values are per cent of control; summary of the method: as §2
[16] = test system: HOP-92; assay: Growth inhibition of human HOP92 cells at 10 uM relative to control; settings: values are per cent of control; summary of the method: as §1
[17] = test system: UACC-62; assay: Growth inhibition of human UACC62 cells at 10 uM relative to control; settings: values are per cent of control; summary of the method: as §2
[18] = Growth inhibition of human Hs 578T cells at 10 uM relative to control; settings: values are per cent of control; summary of the method: as §1
[19] = test system: NCI-H322M; assay: Growth inhibition of human NCI-H322M cells at 10 uM relative to control; settings: values are per cent of control; summary of the method: as §1
[20] = test system: SK-OV-3; assay: Growth inhibition of human SKOV3 cells at 10 uM relative to control; settings: values are per cent of control; summary of the method: as §1
[21] = test system: SW-620; assay: Growth inhibition of human SW620 cells at 10 uM relative to control; settings: values are per cent of control; summary of the method: as §2
[22] = test system: A549; assay: Growth inhibition of human A549 cells at 10 uM relative to control; settings: values are per cent of control; summary of the method: as §1
[23] = test system: Melanoma cell; assay: cells; settings: Homo sapiens
[24] = test system: SN12C; assay: Growth inhibition of human SN12C cells at 10 uM relative to control; settings: values are per cent of control; summary of the method: as §1
[25] = test system: MCF7; assay: Growth inhibition of human MCF7 cells at 10 uM relative to control; settings: values are per cent of control; summary of the method: as §1
[26] = test system: LOX IMVI; assay: Growth inhibition of human LOXIMVI cells at 10 uM relative to control; settings: values are per cent of control; summary of the method: as §1
[27] = test system: MDA-MB-468; assay: Growth inhibition of human MDA-MB-468 cells at 10 uM relative to control; settings: values are per cent of control; summary of the method: as §1
[28] = Growth inhibition of human RPMI8266 cells at 10 uM relative to control; settings: values are per cent of control; summary of the method: as §1
[29] = test system: SK-MEL-28; assay: Growth inhibition of human SK-MEL-28 cells at 10 uM relative to control; settings: values are per cent of control; summary of the method: as §1
[30] = test system: K562; assay: Growth inhibition of human K562 cells at 10 uM relative to control; settings: values are per cent of control; summary of the method: as §1
[31] = test system: HCT-116; assay: Growth inhibition of human HCT116 cells at 10 uM relative to control; settings: values are per cent of control; summary of the method: as §1

O=C(/C=C/c1cn(CC(=O)Nc2ccccc2)nn1)NO
growth, % of control at 10 µM [1]: 41%
growth, % of control at 10 µM [2]: 83.7%
growth, % of control at 10 µM [3]: 88.5%
growth, % of control at 10 µM [4]: 70.5%
growth, % of control at 10 µM [5]: 56.6%
growth, % of control at 10 µM [6]: 107%
growth, % of control at 10 µM [7]: 62.2%
inhibition at 10 µM [8]: 68%
growth, % of control at 10 µM [9]: 21.4%
growth, % of control at 10 µM [10]: 51.1%
growth, % of control at 10 µM [11]: 105%
growth, % of control at 10 µM [12]: 13.4%
growth, % of control at 10 µM [13]: 94.1%
growth, % of control at 10 µM [14]: 43.1%
growth, % of control at 10 µM [15]: 54.4%
growth, % of control at 10 µM [16]: 67.8%
growth, % of control at 10 µM [17]: 70.8%
growth, % of control at 10 µM [18]: 84.2%
growth, % of control at 10 µM [19]: 41.8%
growth, % of control at 10 µM [20]: 79.5%
growth, % of control at 10 µM [21]: 91.5%
growth, % of control at 10 µM [22]: 91.2%
inhibition at 10 µM [23]: 69%
growth, % of control at 10 µM [24]: 89%
growth, % of control at 10 µM [25]: 95.8%
growth, % of control at 10 µM [26]: 95.4%
growth, % of control at 10 µM [27]: 64.2%
growth, % of control at 10 µM [28]: 64.2%
growth, % of control at 10 µM [29]: 93.4%
growth, % of control at 10 µM [30]: 86%
growth, % of control at 10 µM [31]: 55.3%

From ChEMBL document CHEMBL1140227, “Histone deacetylase inhibitors through click chemistry” (J Med Chem, 2008)
